From PubChem
Sampled rows, rich in hits. Any-hit rate of the full collection: about 0.95%.
PvdQ acylase: P. aeruginosa PvdQ acylase inhibitors, primary screen, biochemical, fluorescence, plate reader and imaging, single point; hit rate 0.063% among 340,000; AID 488965, 2010; inhibition, % at 10 µM; PvdQ acylase [Pseudomonas aeruginosa LESB58]; purified PvdQ acylase; in the data active means inhibition above about 30%, passing the limit was not always enough
CAL PDZ FP-1: untagged CAL PDZ binding inhibitors, primary screen, biochemical, fluorescence polarization, HTS | Golgi-associated PDZ and coiled-coil motif-containing protein (Homo sapiens), Q9HD26 | purified CAL PDZ, TMR-peptide fluorescence polarization, 1 h | inhibition, % at 24.9 µM | hit rate 0.92% among 300,000 | AID 602252, 2012;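 active means mean inhibition of at least 30% with at least half of replicates also reaching 30%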
miR122 inh: miR-122 Renilla sensor signal increase in Huh7, primary screen, miR-122 inhibitor project, cell-based, single point, plate reader | activation (reporter increase), % at 12.5 µM | Huh7 miR-122 Renilla luciferase sensor, 48 h; neutral wells = 0, positive control = 100 | hit rate 0.3% among 340,000;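 active means mean replicate activation score at least 90 and every replicate individually at or above 90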;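 further: higher luciferase means less miR-122 activity so hits act as miR-122 inhibitors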
CAL PDZ FP-2: CAL PDZ peptide-binding inhibitors, primary screen, biochemical, fluorescence polarization, Cer-tagged CAL PDZ, HTS; purified CAL PDZ, TMR-peptide fluorescence polarization, 1 h; Golgi-associated PDZ and coiled-coil motif-containing protein (Homo sapiens), Q9HD26; inhibition, % at 20 µM; hit rate 0.02% among 330,000;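 active means highest replicate inhibition of at least 40%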
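Control set: unlabelled peptide and DMSO controls / Material: purified CerCALP PDZ construct / Timing: 1 h incubation at room temperature before polarization reading / Doses: 20 µM, one dose / Detection: fluorescence polarization (mP)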
Each line names hits and unclear results; the compound was inactive in the other large screens; [ ] = dose if it differs, or a comment.

Cn1cc(/C=N/NC(=O)c2cc3cc(Br)ccc3o2)c2ccccc21	none (no result: PvdQ acylase, CAL PDZ FP-1, CAL PDZ FP-2)
Cc1cccc(C(=O)NNC(=O)c2ccc(F)cc2)c1	none (no result: miR122 inh)
Cn1ccc(NC(=O)c2ccc(Cl)cc2)n1	none
CC(=O)Nc1ccc(Nc2nc(-c3cc4ccccc4oc3=O)cs2)cc1	none
Cc1cc(C)c(S(=O)(=O)NC2CCN(Cc3ccccc3)CC2)c(C)c1	none
COc1ccc(C(=O)N2C[C@@H]3[C@H](c4ccccc42)[C@H](CO)N3C(=O)c2ccc(F)cc2)cc1	none (no result: PvdQ acylase, CAL PDZ FP-1, CAL PDZ FP-2)
COc1ccc(S(=O)(=O)N2CCC(C(=O)Nc3cccc(C(C)=O)c3)CC2)cc1C	none (no result: CAL PDZ FP-2)
C[n+]1ccc(/C=C/c2c[nH]c3ccc(F)cc23)cc1	none (no result: miR122 inh)
C[C@H](CO)N1C[C@H](C)[C@H](CN(C)C(=O)Nc2ccccc2)Oc2ccc(NC(=O)CCCN(C)C)cc2C1=O	none (no result: PvdQ acylase, CAL PDZ FP-1, CAL PDZ FP-2)
O=C(O)c1ccc(CNC(=O)c2ccccc2NC(=O)c2cccc([N+](=O)[O-])c2)cc1	none
COc1cccc(NC(=O)CN(C)C(=O)/C=C/c2cn(-c3ccccc3)nc2-c2ccc(OC)c(OC)c2)c1	none
N#CC1c2ccccc2-c2ccccc2N1C(=O)c1ccccc1 (stereo not given)	miR122 inh 98 (no result: PvdQ acylase, CAL PDZ FP-1, CAL PDZ FP-2)
c1ccc(CCC2CCCCN2Cc2cn[nH]c2-c2cc3ccccc3o2)nc1 (stereo not given)	CAL PDZ FP-1 101.2
Cc1cc(Br)cn2c(Cc3ccsc3)c(-c3ccccc3)nc12	none (no result: PvdQ acylase, CAL PDZ FP-1, CAL PDZ FP-2)
CC(C)C(NC(=O)c1cccnc1)C(=O)O (stereo not given)	none
COc1ccc(S(=O)(=O)NCc2ccccn2)cc1Br	none (no result: miR122 inh)
COc1ccc(C#Cc2ccc3c(c2)[C@@H]2[C@@H](CCN2S(=O)(=O)c2cccc(OC)c2)[C@@H](CO)N3C)cc1	none (no result: PvdQ acylase, CAL PDZ FP-1, CAL PDZ FP-2)
Cc1ccc(-c2n[nH]c(=O)c3ccccc23)cc1S(=O)(=O)Nc1ccccc1	none
COc1ccc(-c2cc(C)no2)cc1S(=O)(=O)Nc1cccc(C)c1	miR122 inh 117
COc1ccc(OC)c(S(=O)(=O)N/N=C\c2ccc3c(c2)OCO3)c1	miR122 inh 104.9
C=CCNc1cc(F)ccc1S(=O)(=O)NCC=C	miR122 inh 96
CC1CCCCC1NC(=S)Nc1ccc(SC(F)F)cc1 (stereo not given)	miR122 inh 115
Cc1ccc(S(=O)(=O)Nc2ccc3c(c2)C(=O)N([C@@H](C)CO)C[C@@H](C)[C@@H](CN(C)C(=O)Nc2ccc(F)cc2)OCCCC[C@H](C)O3)cc1	none (no result: PvdQ acylase, CAL PDZ FP-1, CAL PDZ FP-2)
CNC(=O)Cn1c(C)cc(=O)c2cccc(C)c21	none (no result: PvdQ acylase, CAL PDZ FP-1, CAL PDZ FP-2)
Cc1ccc(S(=O)(=O)Nc2ccccc2C(=O)N2CCN(C)CC2)cc1	CAL PDZ FP-1 43.9
CCN(CC)C(=O)c1csc(Nc2ccc(C)cc2)n1	none
Cn1cccc1C(C#N)c1cccc(F)c1C#N (stereo not given)	PvdQ acylase 60
C[C@@H]1CN([C@H](C)CO)C(=O)c2cc(NC(=O)Cc3cn(C)c4ccccc34)ccc2O[C@@H]1CN(C)S(=O)(=O)c1ccc(Cl)cc1	miR122 inh 101.0[16.7 µM] (no result: PvdQ acylase, CAL PDZ FP-1, CAL PDZ FP-2)
CCOC(=O)c1ccc(-n2ccnc2)c(NC(=O)c2cccc(Br)c2)c1	miR122 inh 128 (no result: CAL PDZ FP-1)
CC(NC(=O)COc1ccccc1)C(=O)N1CCN(c2ccc(F)cc2)CC1 (stereo not given)	CAL PDZ FP-1 72.7 (no result: miR122 inh)
COc1ccccc1NS(=O)(=O)c1cc(NC(=S)NCC2CCCO2)ccc1C (stereo not given)	miR122 inh 99
Cc1cc(NS(=O)(=O)c2c(C(=O)N3CCOCC3)c(C)n(C)c2C)ccc1Br	CAL PDZ FP-1 77.6
Cn1c(C(=O)N2CCN(c3ccccc3)CC2)cc2cc(Cl)ccc21	CAL PDZ FP-1 74
COc1ccc(CCNC(=O)Cc2ccsc2)cc1	CAL PDZ FP-1 37
CSc1ccccc1NC(=O)CN1CCN(c2ccccn2)CC1	none (no result: CAL PDZ FP-2)
O=C(CSc1nc2nn(-c3ccccc3)c(=O)c-2c2n1CCCCC2)Nc1ccc(OC(F)F)cc1	CAL PDZ FP-1 127
Cc1c(C(=O)NNC(=O)c2csc(N3CCOCC3)n2)cccc1[N+](=O)[O-]	none (no result: miR122 inh)
COc1cc(C(=O)NCC2CCCCC2)cc(OC)c1OC	CAL PDZ FP-1 65 (no result: miR122 inh)
O=C(O)C1CCCCC1C(=O)NCCc1cccc(Cl)c1 (stereo not given)	none
COC(=O)c1cc(S(=O)(=O)NCCc2ccc(SC)cc2)c[nH]1	CAL PDZ FP-1 76
COc1ccccc1NC(=O)CNC(c1ccccc1)c1ccccc1	CAL PDZ FP-1 33
CC(=O)C[C@H]1c2cc(C(F)(F)F)ccc2S(=O)(=O)N1C1CCCC1	miR122 inh 105
COc1ccc(S(=O)(=O)Nc2ccc3c(c2)CC(=O)N([C@H](C)CO)C[C@H](C)[C@H](CN(C)S(=O)(=O)c2cn(C)cn2)O3)cc1	none (no result: PvdQ acylase, CAL PDZ FP-1, CAL PDZ FP-2)
C[C@@H]1CN([C@@H](C)CO)C(=O)c2cc(NC(=O)Cc3cn(C)c4ccccc34)ccc2O[C@@H]1CN(C)S(=O)(=O)c1ccc(Cl)cc1	none (no result: PvdQ acylase, CAL PDZ FP-1, CAL PDZ FP-2)
O=C(CN(C1CCCCC1)S(=O)(=O)c1ccc(Cl)cc1)NCc1cccnc1	miR122 inh 100
Nc1ccc(Nc2nc(-c3cc4ccccc4oc3=O)cs2)cc1	CAL PDZ FP-1 48
Cc1ccc(-c2nn3c(C)nnc3c3ccccc23)cc1S(=O)(=O)NCc1ccccc1	none (no result: CAL PDZ FP-1, miR122 inh)
Cc1ccccc1C(=O)NN1C(=O)CSC1=S	none
C=CC[C@H]1Cc2c(cccc2[N+](=O)[O-])[C@H](CC=C)N1	CAL PDZ FP-1 39
CCCCn1c(N)c(N(CCC(C)C)C(=O)c2sc3nc4n(c(=O)c3c2C)CCC4)c(=O)[nH]c1=O	none (no result: miR122 inh)
CC(NC(=O)CCC(=O)NCc1ccc(F)cc1)c1ccccc1 (stereo not given)	CAL PDZ FP-1 88
Cc1ccccc1NC(=O)c1nc(S(C)(=O)=O)ncc1Cl	CAL PDZ FP-1 85.8
COc1ccc(-c2cc(C)no2)cc1S(=O)(=O)Nc1ccccc1	miR122 inh 120
Cc1nc(-c2ccccn2)sc1C(=O)Nc1ccc(F)cc1	none
COc1cccc(OC)c1C(=O)NNC(=O)c1ccc(F)cc1	CAL PDZ FP-1 68 (no result: miR122 inh)
C[C@@H]1CN([C@H](C)CO)C(=O)c2cccc(N(C)C)c2O[C@@H]1CN(C)C(=O)Nc1ccccc1	none (no result: PvdQ acylase, CAL PDZ FP-1, CAL PDZ FP-2)
Cc1ccc(S(=O)(=O)N2CCC(n3nnc4cc(C)ccc43)CC2)cc1	none
CCC(=O)Nc1c(C)nn(C(=O)CC)c1C	none
